Results reported in ChEMBL document CHEMBL2380260, “Structure-activity relationship of N,N'-disubstituted pyrimidinetriones as Ca(V)1.3 calcium channel-selective antagonists for Parkinson's disease” (J Med Chem, 2013).

Tests used:
[1] = target: Voltage-dependent L-type calcium channel subunit alpha-1C (Oryctolagus cuniculus, UniProt P15381); test: Antagonist activity at rabbit CaV1.2alpha1C transfected in HEK293 cells by FLIPR assay; type: cell-based
Procedure, shortened: (§1)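 HEK293 cells stably expressing the L-type channel (rat CaV1.3 α1D with all alternative splice sites, or rabbit CaV1.2 α1C), each co-expressed with rat β3 and α2δ-1 subunits. Cells plated at 4 × 10⁴ cells/well and cultured in DMEM with 10% FBS for 4 days. Calcium influx read by Fluo-8 no-wash dye fluorescence on FLIPR Tetra. IC50 from triplicate percent-inhibition data fitted to a one-site sigmoidal model.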

[2] = target: Voltage-dependent L-type calcium channel subunit alpha-1D (Rattus norvegicus, UniProt P27732); test: Antagonist activity at rat CaV1.3alpha1D transfected in HEK293 cells by FLIPR assay; type: cell-based; procedure, shortened: as §1
[3] = Selectivity ratio of IC50 for rabbit CaV1.2alpha1C to IC50 for rat CaV1.3alpha1D
Procedure, shortened: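 Selectivity is defined as […] the ratio of the CaV1.2 IC50 to the CaV1.3 IC50. Both IC50s come from the Fluo-8 FLIPR calcium influx assay in stably transfected HEK293 cells, each run in triplicate and fitted to a one-site sigmoidal model.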

Sequence of Voltage-dependent L-type calcium channel subunit alpha-1D (P27732 whole entry): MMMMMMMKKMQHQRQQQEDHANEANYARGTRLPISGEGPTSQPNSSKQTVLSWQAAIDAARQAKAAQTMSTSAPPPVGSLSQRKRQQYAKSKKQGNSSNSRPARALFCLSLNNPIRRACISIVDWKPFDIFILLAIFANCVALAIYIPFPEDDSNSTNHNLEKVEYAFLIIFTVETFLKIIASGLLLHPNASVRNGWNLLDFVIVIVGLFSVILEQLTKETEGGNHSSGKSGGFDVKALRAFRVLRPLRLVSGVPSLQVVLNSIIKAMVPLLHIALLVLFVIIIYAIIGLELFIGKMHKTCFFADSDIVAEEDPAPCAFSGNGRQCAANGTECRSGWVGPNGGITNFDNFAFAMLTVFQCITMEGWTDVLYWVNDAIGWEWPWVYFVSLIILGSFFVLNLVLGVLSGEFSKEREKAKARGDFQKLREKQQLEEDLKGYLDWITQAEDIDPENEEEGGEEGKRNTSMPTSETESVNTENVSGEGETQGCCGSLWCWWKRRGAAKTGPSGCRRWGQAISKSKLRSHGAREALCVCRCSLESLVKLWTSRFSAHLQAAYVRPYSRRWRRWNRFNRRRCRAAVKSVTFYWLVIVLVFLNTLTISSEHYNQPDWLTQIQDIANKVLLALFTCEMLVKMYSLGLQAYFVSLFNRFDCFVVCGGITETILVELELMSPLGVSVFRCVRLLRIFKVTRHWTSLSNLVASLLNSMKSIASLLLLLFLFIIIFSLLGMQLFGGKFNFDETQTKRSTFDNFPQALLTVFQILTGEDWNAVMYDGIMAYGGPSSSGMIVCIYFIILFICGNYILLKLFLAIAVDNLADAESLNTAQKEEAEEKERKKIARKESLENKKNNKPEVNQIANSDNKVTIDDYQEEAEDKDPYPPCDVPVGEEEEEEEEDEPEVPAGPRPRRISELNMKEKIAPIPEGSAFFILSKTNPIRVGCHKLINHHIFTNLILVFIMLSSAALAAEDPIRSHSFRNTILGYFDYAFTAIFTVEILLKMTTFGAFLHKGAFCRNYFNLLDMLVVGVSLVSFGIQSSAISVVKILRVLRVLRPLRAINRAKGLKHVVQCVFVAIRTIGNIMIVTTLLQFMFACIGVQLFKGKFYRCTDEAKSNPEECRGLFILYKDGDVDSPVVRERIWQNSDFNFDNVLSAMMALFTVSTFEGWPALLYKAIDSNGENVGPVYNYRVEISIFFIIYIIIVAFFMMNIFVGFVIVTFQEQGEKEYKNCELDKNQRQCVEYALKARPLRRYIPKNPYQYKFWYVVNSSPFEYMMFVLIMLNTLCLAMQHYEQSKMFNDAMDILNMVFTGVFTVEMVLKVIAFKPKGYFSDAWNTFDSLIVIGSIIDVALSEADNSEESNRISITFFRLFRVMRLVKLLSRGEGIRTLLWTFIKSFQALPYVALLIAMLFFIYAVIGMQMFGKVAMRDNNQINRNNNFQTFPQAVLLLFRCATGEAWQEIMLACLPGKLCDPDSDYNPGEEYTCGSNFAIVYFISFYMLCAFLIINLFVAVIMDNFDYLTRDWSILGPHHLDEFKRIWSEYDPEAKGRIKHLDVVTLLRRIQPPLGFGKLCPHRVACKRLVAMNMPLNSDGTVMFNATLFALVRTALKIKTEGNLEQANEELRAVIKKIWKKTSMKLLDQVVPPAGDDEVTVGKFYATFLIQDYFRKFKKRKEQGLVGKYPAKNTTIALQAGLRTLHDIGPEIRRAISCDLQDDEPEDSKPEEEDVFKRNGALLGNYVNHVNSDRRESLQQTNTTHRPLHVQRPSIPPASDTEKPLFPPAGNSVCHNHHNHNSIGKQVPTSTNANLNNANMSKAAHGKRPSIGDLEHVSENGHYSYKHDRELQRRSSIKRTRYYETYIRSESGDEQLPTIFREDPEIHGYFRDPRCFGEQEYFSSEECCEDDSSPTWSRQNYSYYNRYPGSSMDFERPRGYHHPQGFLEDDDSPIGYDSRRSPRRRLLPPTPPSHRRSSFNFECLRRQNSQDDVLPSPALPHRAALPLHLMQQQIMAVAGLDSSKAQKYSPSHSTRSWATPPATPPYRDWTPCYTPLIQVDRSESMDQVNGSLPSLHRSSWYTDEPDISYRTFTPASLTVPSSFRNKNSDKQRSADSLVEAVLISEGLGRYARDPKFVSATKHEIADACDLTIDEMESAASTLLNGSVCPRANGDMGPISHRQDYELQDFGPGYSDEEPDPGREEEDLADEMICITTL
Sequence of Voltage-dependent L-type calcium channel subunit alpha-1C (P15381 whole entry, canonical isoform): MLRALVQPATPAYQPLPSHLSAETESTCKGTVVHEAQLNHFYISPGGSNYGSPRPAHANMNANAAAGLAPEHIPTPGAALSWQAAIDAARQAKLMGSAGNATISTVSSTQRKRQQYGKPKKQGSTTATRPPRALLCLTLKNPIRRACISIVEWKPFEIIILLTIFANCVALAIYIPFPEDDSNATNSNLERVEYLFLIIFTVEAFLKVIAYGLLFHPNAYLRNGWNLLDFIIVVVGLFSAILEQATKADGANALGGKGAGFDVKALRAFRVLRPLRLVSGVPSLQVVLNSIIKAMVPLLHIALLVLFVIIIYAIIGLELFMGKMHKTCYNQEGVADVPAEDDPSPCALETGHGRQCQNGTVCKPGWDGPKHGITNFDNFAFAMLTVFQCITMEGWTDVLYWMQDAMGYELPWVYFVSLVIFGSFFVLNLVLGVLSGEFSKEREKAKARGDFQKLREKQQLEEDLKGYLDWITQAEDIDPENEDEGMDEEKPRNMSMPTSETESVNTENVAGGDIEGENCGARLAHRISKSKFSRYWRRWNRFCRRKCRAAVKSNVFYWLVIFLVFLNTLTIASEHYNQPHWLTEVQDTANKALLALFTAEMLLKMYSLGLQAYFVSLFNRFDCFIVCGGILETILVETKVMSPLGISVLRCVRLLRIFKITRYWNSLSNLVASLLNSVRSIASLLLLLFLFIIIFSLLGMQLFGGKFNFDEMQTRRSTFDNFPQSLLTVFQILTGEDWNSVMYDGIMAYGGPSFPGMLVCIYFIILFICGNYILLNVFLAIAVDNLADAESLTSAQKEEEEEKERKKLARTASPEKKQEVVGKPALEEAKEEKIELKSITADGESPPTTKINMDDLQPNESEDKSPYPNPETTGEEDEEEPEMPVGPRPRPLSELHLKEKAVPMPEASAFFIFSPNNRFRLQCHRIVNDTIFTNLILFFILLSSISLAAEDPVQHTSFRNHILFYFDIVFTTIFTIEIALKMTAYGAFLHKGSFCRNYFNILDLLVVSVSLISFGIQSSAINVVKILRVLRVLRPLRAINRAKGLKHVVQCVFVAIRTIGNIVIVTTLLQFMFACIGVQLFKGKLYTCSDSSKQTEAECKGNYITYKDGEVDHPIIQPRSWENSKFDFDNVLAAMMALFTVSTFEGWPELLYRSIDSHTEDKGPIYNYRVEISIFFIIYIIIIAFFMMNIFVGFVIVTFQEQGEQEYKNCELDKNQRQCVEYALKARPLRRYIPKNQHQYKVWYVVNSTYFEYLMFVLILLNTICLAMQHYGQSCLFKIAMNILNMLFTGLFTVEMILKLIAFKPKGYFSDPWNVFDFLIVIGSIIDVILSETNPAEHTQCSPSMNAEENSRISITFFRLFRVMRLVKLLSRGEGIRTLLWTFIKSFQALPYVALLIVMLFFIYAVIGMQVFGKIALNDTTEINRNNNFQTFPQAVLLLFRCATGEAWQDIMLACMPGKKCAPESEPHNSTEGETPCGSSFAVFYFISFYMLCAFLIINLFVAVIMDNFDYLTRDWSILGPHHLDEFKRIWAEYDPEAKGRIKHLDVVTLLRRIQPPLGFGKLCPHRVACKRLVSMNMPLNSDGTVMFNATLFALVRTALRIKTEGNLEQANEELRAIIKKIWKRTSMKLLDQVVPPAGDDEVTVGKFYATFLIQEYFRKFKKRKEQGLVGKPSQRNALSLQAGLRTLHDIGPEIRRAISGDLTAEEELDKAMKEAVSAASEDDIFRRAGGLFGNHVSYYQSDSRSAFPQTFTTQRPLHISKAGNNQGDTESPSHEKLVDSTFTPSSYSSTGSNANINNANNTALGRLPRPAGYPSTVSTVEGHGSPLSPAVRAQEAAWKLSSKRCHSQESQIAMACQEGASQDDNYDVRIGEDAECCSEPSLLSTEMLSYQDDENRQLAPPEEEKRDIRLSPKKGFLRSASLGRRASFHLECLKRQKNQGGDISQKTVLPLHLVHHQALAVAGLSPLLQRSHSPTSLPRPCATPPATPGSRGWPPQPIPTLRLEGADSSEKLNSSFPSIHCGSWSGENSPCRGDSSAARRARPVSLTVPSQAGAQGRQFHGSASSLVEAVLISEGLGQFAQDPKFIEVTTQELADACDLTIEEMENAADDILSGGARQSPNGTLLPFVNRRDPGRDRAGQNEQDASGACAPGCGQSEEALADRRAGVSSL

| Compound | IC50 [1] [µM] | IC50 [2] [µM] | Ratio IC50 [3] |
| --- | --- | --- | --- |
| COC(=O)[C@@H](Cc1ccccc1)N1C(=O)CC(=O)N(C2CCCC2)C1=O | 44.3 | 55 | – |
| CC1(C)[C@@H]2CC[C@@]1(C)[C@@H](N1C(=O)CC(=O)N(CCc3cccc(Cl)c3)C1=O)C2 | > 100 | > 100 | – |
| CC(C)(CN1C(=O)CC(=O)N(C2CCCC2)C1=O)c1cccc(C(F)(F)F)c1 | 4.2 | 2.2 | – |
| C[C@H]1CCC[C@H]1N1C(=O)CC(=O)N(CCc2ccc(Cl)cc2)C1=O | 10 | 2.8 | – |
| CC1(C)[C@@H]2CC[C@H](CN3C(=O)CC(=O)N(CCc4cccc(Cl)c4)C3=O)[C@H]1C2 | 47 | 40 | – |
| O=C1CC(=O)N(C2CCCC2)C(=O)N1Cc1cccc(Cl)c1 | 46.7 | 43 | – |
| O=C1CC(=O)N(C2Cc3ccccc3C2)C(=O)N1C1CCCC1 | 16.4 | 14.4 | – |
| CC(CN1C(=O)CC(=O)N(C2CC3CCC2C3)C1=O)c1ccc(Cl)cc1 (racemic) | 8 | 3.4 | – |
| C[C@@H]1[C@@H](C)CC[C@@H]1N1C(=O)CC(=O)N(CCc2cccc(Cl)c2)C1=O | 13.2 | 3.09 | – |
| CC1CCC(N2C(=O)CC(=O)N(CCc3cccc(Cl)c3)C2=O)CC1 (stereo not drawn) | 46 | 35 | – |
| COC(=O)C1(N2C(=O)CC(=O)N(CCc3cccc(Cl)c3)C2=O)CCCC1 | 33.4 | 32.7 | – |
| O=C1CC(=O)N([C@@H]2C[C@@H]3CC[C@H]2C3)C(=O)N1CCc1cccc(C(F)(F)F)c1 | 76.6 | 2.1 | – |
| C[C@H]1CCCC[C@H]1N1C(=O)CC(=O)N(CCc2cccc(Cl)c2)C1=O | 3.7 | 3.7 | – |
| O=C1CC(=O)N(C2CCCc3ccccc32)C(=O)N1C1CCCC1 (stereo not drawn) | 20 | 19.7 | – |
| CC1CCC(N2C(=O)CC(=O)N(CCc3cccc(Cl)c3)C2=O)C1 (stereo not drawn) | 38 | 3.7 | – |
| O=C1CC(=O)N(C2CC3CCC2C3)C(=O)N1CCc1cccc(C(F)(F)F)c1 (racemic) | 100 | 2.4 | – |
| O=C1CC(=O)N(C2CCCC2)C(=O)N1Cc1ccc(Cl)cc1 | 51.7 | 17.9 | – |
| O=C1CC(=O)N(C2CC3CCC2C3)C(=O)N1CCc1cc(C(F)(F)F)cc(C(F)(F)F)c1 (mixture of isomers) | 3.8 | 1.8 | – |
| O=C1CC(=O)N([C@H]2C[C@H]3CC[C@@H]2C3)C(=O)N1CCc1ccc(Cl)cc1 | 100 | 2.1 | – |
| CC1(C)CCC[C@@H]1N1C(=O)CC(=O)N(CCc2ccc(Cl)cc2)C1=O | 2.3 | 1.7 | – |
| COC(=O)C1=C(C)NC(=S)N(C(=O)OC(C)C)C1c1cccc([N+](=O)[O-])c1 (stereo not drawn) | – | – | < 2 |
| COc1ccc(CCN(C)CCCC(C#N)(c2ccc(OC)c(OC)c2)C(C)C)cc1OC (stereo not drawn) | – | – | < 2 |
| O=C(OCc1ccccc1)N1CC[C@H](N2C(=O)CC(=O)N(CCc3cccc(Cl)c3)C2=O)C1 | 33.9 | 50.3 | – |
| C[C@@H]1[C@@H](N2C(=O)CC(=O)N(CCc3ccc(Cl)cc3)C2=O)C[C@H]2C[C@@H]1C2(C)C | 28 | 22 | – |
| CCOC(=O)[C@@H]1CCC[C@@H]1N1C(=O)CC(=O)N(CCc2cccc(Cl)c2)C1=O | 12.6 | 12 | – |

| Compound | IC50 [1] [µM] | IC50 [2] [µM] | Ratio IC50 [3] |
| --- | --- | --- | --- |
| O=C(O)[C@H]1CC[C@@H](N2C(=O)CC(=O)N(CCc3cccc(Cl)c3)C2=O)C1 | > 100 | > 100 | – |
| O=C1CC(=O)N(C2CCCC2)C(=O)N1CC1(c2ccc(Cl)cc2)CC1 | > 100 | 7.3 | – |
| O=C1CC(=O)N(C2CCCC2)C(=O)N1c1cccc(C(F)(F)F)c1 | > 100 | > 100 | – |
| COC(=O)[C@H](Cc1ccccc1)N1C(=O)CC(=O)N(C2CCCC2)C1=O | > 100 | > 100 | – |
| C[C@@H](C1CCCCC1)N1C(=O)CC(=O)N(CCc2cccc(Cl)c2)C1=O | > 100 | 4.3 | – |
| CC1(C)[C@@H]2CC[C@H](CN3C(=O)CC(=O)N(CCc4ccc(Cl)cc4)C3=O)[C@H]1C2 | > 100 | > 100 | – |
| CC(C)OC(=O)[C@H]1CC[C@@H](N2C(=O)CC(=O)N(CCc3cccc(Cl)c3)C2=O)C1 | 8.5 | 10.4 | – |
| CCC1CCC(N2C(=O)CC(=O)N(CCc3cccc(Cl)c3)C2=O)C1 (stereo not drawn) | 15 | 7.3 | – |
| CC(C)c1ccc(CCN2C(=O)CC(=O)N(C3CCCC3)C2=O)cc1 | 57.6 | 39 | – |
| C[C@H](c1cccc2ccccc12)N1C(=O)CC(=O)N(CCc2cccc(Cl)c2)C1=O | 10 | 10.8 | – |
| C[C@H]1[C@H](N2C(=O)CC(=O)N(CCc3ccc(Cl)cc3)C2=O)C[C@@H]2C[C@H]1C2(C)C | > 100 | 18 | – |
| CC(CN1C(=O)CC(=O)N(C2CCCC2)C1=O)c1cccc(Cl)c1 (stereo not drawn) | 20.7 | 4.2 | – |
| CC(Cc1ccc(Cl)cc1)N1C(=O)CC(=O)N(C2CC3CCC2C3)C1=O (racemic) | 4.1 | 3.6 | – |
| CC1(C)CCC(N2C(=O)CC(=O)N(CCc3ccc(Cl)cc3)C2=O)C1 (stereo not drawn) | 26 | 3.7 | – |
| CC(=O)OCC1(N2C(=O)CC(=O)N(CCc3cccc(Cl)c3)C2=O)CCCC1 | 29.1 | 39.3 | – |
| CC1(C)[C@@H]2CC[C@@]1(C)[C@@H](N1C(=O)CC(=O)N(CCc3ccc(Cl)cc3)C1=O)C2 | > 100 | > 100 | – |
| O=C1CC(=O)N([C@H]2C[C@H]3CC[C@@H]2C3)C(=O)N1CCc1cccc(C(F)(F)F)c1 | > 100 | 3 | – |
| O=C1CC(=O)N(C[C@H]2CCCO2)C(=O)N1CCc1ccc(Cl)cc1 | > 100 | > 100 | – |
| CC1CCC(N2C(=O)CC(=O)N(CCc3ccc(Cl)cc3)C2=O)CC1 (stereo not drawn) | 30 | 11 | – |
| CC1(C)CCC(N2C(=O)CC(=O)N(CCc3cccc(Cl)c3)C2=O)C1 (stereo not drawn) | 43 | 5.6 | – |
| C[C@H]1[C@H](N2C(=O)CC(=O)N(CCc3cccc(Cl)c3)C2=O)C[C@@H]2C[C@H]1C2(C)C | > 100 | > 100 | – |
| O=C1CC(=O)N(C2CCCC2)C(=O)N1CCc1cccc(Cl)c1 | > 100 | 6.3 | – |
| O=C1CC(=O)N(C2CCc3ccccc32)C(=O)N1C1CCCC1 (stereo not drawn) | 24.8 | 19.9 | – |
| CC1CCC(N2C(=O)CC(=O)N(CCc3ccc(Cl)cc3)C2=O)C1 (stereo not drawn) | 20.4 | 9.8 | – |
| C[C@@H]1CCC[C@@H]1N1C(=O)CC(=O)N(CCc2ccc(Cl)cc2)C1=O | 5.1 | 3.1 | – |

| Compound | IC50 [1] [µM] | IC50 [2] [µM] | Ratio IC50 [3] |
| --- | --- | --- | --- |
| O=C1CC(=O)N(C2CCCC2)C(=O)N1CCc1ccc(-c2ccccc2)cc1 | 5.4 | 4.4 | – |
| C[C@H]1CCC[C@@H]1N1C(=O)CC(=O)N(CCc2ccc(Cl)cc2)C1=O (racemic) | 23 | 7 | – |
| C[C@H](C1CCCCC1)N1C(=O)CC(=O)N(CCc2cccc(Cl)c2)C1=O | > 100 | 9.7 | – |
| COC(=O)C1=C(C)NC(C)=C(C(=O)OC(C)C)C1c1cccc2nonc12 (stereo not drawn) | – | – | < 2 |
| O=C1CC(=O)N(C[C@H]2CCCO2)C(=O)N1CCc1cccc(Cl)c1 | 41 | > 100 | – |
| CC(C)C(=O)OCC1(N2C(=O)CC(=O)N(CCc3cccc(Cl)c3)C2=O)CCCC1 | 10.6 | 11.9 | – |
| CC(=O)O[C@H]1CCC[C@@H]1N1C(=O)CC(=O)N(CCc2cccc(Cl)c2)C1=O | 48.1 | > 100 | – |
| COC(=O)C(Cc1ccc(Cl)cc1)N1C(=O)CC(=O)N(C2CCCC2)C1=O (stereo not drawn) | 13.4 | 7.5 | – |
| CC1(C)CCC[C@H]1N1C(=O)CC(=O)N(CCc2ccc(Cl)cc2)C1=O | 4.8 | 4.7 | – |
| O=C1CC(=O)N([C@H]2CCNC2)C(=O)N1CCc1cccc(Cl)c1 | > 100 | > 100 | – |
| CCC(CC)N1C(=O)CC(=O)N(CCc2cccc(Cl)c2)C1=O | 25.5 | 11.7 | – |
| C[C@@H]1[C@@H](N2C(=O)CC(=O)N(CCc3cccc(Cl)c3)C2=O)C[C@H]2C[C@@H]1C2(C)C | > 100 | > 100 | – |
| O=C1CC(=O)N(C2CCCC2)C(=O)N1CCc1cc(Cl)cc(Cl)c1 | 3.3 | 1.4 | – |
| CO[C@H]1CCC[C@@H]1N1C(=O)CC(=O)N(CCc2cccc(Cl)c2)C1=O | 34.6 | 30.3 | – |
| C[C@H](c1cccc2ccccc12)N1C(=O)CC(=O)N(C2CCCC2)C1=O | 6.15 | 4.6 | – |
| CC1(C)CCC[C@H]1N1C(=O)CC(=O)N(CCc2cccc(C(F)(F)F)c2)C1=O | 3.1 | 2.7 | – |
| CCC1CCC(N2C(=O)CC(=O)N(CCc3ccc(Cl)cc3)C2=O)C1 (racemic) | 29 | 6.7 | – |
| CC(C)C(=O)O[C@H]1CCC[C@@H]1N1C(=O)CC(=O)N(CCc2cccc(Cl)c2)C1=O | 12.9 | 13.7 | – |
| CC(C)(CN1C(=O)CC(=O)N(C2CC3CCC2C3)C1=O)c1cccc(Cl)c1 (mixture of isomers) | 2.8 | 2.3 | – |
| O=C1CC(=O)N(C2CC3CCC2C3)C(=O)N1CCc1cc(Cl)cc(Cl)c1 (racemic) | 4.6 | 2.7 | – |
| O=C1CC(=O)N([C@H]2CCC[C@@H]2O)C(=O)N1CCc1cccc(Cl)c1 | > 100 | > 100 | – |
| C[C@H]1CCCC[C@H]1N1C(=O)CC(=O)N(CCc2ccc(Cl)cc2)C1=O | 8.3 | 6.1 | – |
| O=C1CC(=O)N(C2CCCC2)C(=O)N1CCC(c1ccccc1)c1ccccc1 | 4.7 | 4.1 | – |
